Assay results of several laboratories.
Compare with care: the assays were run in different laboratories.
Target: Focal adhesion kinase 1 (PTK2, Homo sapiens, UniProt Q05397)

| Compound | observed | method | tested at | remaining binding |
| --- | --- | --- | --- | --- |
| CNC(=O)Nc1ccc2c(c1)[C@@]1(CC2)OC(=O)N(CC(=O)N(Cc2ccc(F)cc2)[C@@H](C)C(F)(F)F)C1=O | cell-free assay | competition with immobilised ligand | 1 µM | 100% |
| COc1cnc(Nc2cccc(S(N)(=O)=O)c2)nc1N1CCN(c2ccccc2)CC1 | binding | competition with immobilised ligand | 1 µM | 100% |
| CC(=O)C1=C(C)N(c2cccc(C(F)(F)F)c2)C(=O)N[C@@H]1c1ccc(C#N)nc1 | cell-free assay | competition with immobilised ligand | 1 µM | 100% |
| O=C(Nc1c[nH]nc1C(=O)NC1CCNCC1)c1cc(F)cc(F)c1 | binding | competition with immobilised ligand | 1 µM | 91% |
| c1cnn2ncc(-c3ccnc(N4CCC45COC5)n3)c2c1 | binding |  | 1 µM | 99% |
| CCS(=O)(=O)c1cc2cc(C[C@@](O)(CC(C)(C)c3ccc(F)cc3C(N)=O)C(F)(F)F)[nH]c2cn1 | cell-free assay | competition with immobilised ligand | 1 µM | 100% |
| O=C(NCCCN1CCOCC1)c1ccc(Nc2nccc(-c3cc4ccccc4s3)n2)cc1 | binding | competition with immobilised ligand | 1 µM | 100% |
| C[C@H]1CCN(c2nccc(-c3cnn4ncccc34)n2)C1 | binding |  | 1 µM | 100% |
| C[C@@H]1CN(c2ccc3ncc(-c4ccc5[nH]nc(C6CC6)c5c4)n3n2)C[C@H](C)O1 | binding | competition with immobilised ligand | 0.5 µM | 100% |
| Cc1c(C(=O)O)cc(-c2ccc(C3CCNCC3)cc2)c2ccc(-c3ccc(C(F)(F)F)cc3)cc12 | binding | competition with immobilised ligand | 1 µM | 100% |
| O=C(NCCCN1CCOCC1)c1ccc(Nc2ncc(Cl)c(-c3ccc(Cl)s3)n2)cc1 | binding | competition with immobilised ligand | 1 µM | 8.1% |
| c1ccc(N2CCN(Cc3nc4ccccc4[nH]3)CC2)nc1 | binding | competition with immobilised ligand | 1 µM | 86% |
| COc1ncc2cc3ccccc3nc2c1C#N | cell-free assay | competition with immobilised ligand | 5 µM | 100% |
| Cc1cc(-c2cc(C(F)(F)F)ccc2O[C@H]2C[C@@]2(CNS(=O)(=O)c2ccc([N+](=O)[O-])cc2)c2ccc(F)cc2F)[nH]n1 | cell-free assay | competition with immobilised ligand | 0.3 µM | 22% |
| CN(C)c1nccc(-c2cnn3ncccc23)n1 | binding |  | 1 µM | 79% |
| COc1cccc(CNC(=O)c2nc3scc(COCc4ccc(C(=O)O)cc4)c3c(=O)[nH]2)c1 | cell-free assay | competition with immobilised ligand | 1 µM | 100% |
| c1cncc(-c2cccc(Nc3nccc(NC4CCCCC4)n3)c2)c1 | binding | competition with immobilised ligand | 10 µM | 67% |
| O=C(c1ccc(Nc2ncc(Cl)c(-c3cc4ccccc4s3)n2)cc1)N1CCC(N2CCCC2)CC1 | binding | competition with immobilised ligand | 1 µM | 78% |
| CN(C)c1nccc(-c2cnc3ncccn23)n1 | binding |  | 1 µM | 100% |
| FC(F)(F)Oc1cccc(-c2cnc3ccc(-c4ccncc4)nn23)c1 | cell-free assay | competition with immobilised ligand | 5 µM | 83% |
| C=CC(=O)N1CCC(C(=O)NCC(=O)N2CCN(c3nc(-c4cnc(N)nc4C(F)F)nc(N4CCOCC4)n3)CC2)CC1 | binding | competition with immobilised ligand | 1 µM | 100% |
| CN(C)c1ncc(F)c(-c2cnn3ncccc23)n1 | binding |  | 1 µM | 100% |
| O=C(N[C@H]1CCCCC/C=C\C2C[C@@]2(C(=O)O)NC(=O)[C@@H]2C[C@@H](Oc3ccncc3)CN2C1=O)OC1CCCC1 (some centres unmarked) | binding | competition with immobilised ligand | 1 µM | 97% |
